From PubChem BioAssay
The source made the active and inactive calls.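 Rule for the calls, unless noted: active = viability at or below 10% of carrier control in both of two separate runs; inconclusive = viability at or below 10% in only one of the two runs; inactive = the rest.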

Legend:
[1] = Her2 expression decrease, cell viability multiplex – SKBR3 breast tumor cells, AlphaScreen, ATP viability, primary screen (AID 461;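 active = Her2 level under about 52% in both replicate screens, with viability over 70% of control, limit read from the data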;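 for Her2 level: lower value means less Her2 protein in the cells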;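 for viability: percent of carrier control wells set as 100% viability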); settings: SKBR3 Her2 protein level, 18-24 h, measured here: SKBR3 viability, ATP luminescence, at 10 µM
[2] = target: Receptor tyrosine-protein kinase erbB-2 (Homo sapiens) (UniProt P04626); experiment: as above; settings: 18-24 h, at 10 µM, stronger effect = lower value
[3] = reduced viability of SK-BR-3 breast cancer cells – cell-based, 24 h, human, pilot screen (AID 572); settings: SK-BR-3 viability, CellTiter-Glo luminescence, at 10 µM, stronger effect = lower value;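 note: compound exposure lasted between 18 and 24 h rather than exactly 24 h; 100% = carrier-treated control wells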
[4] = HUVEC growth inhibition – cell-based, human, primary screen (AID 575;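 active = viability at or below 30% in both replicate assays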;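 note: 100% = median of untreated cell wells with 0.1% DMSO on each plate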); settings: HUVEC proliferation, CellTiter-Glo luminescence, 72 h; at 10 µM; stronger effect = lower value
Outline: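 System – primary HUVEC, no more than 12 passages · Medium – Low-serum (2% FBS) EBM, supplemented · Times – 72 h exposure, 37 °C, 5% CO2, 30 min RT equilibration · Measured by – luminescent ATP assay · Read-out – % viability relative to median vehicle-well signal on each plate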

[5] = H69AR cell proliferation blockers – human, duplicate replicates, primary screen (AID 580;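 active = viability at or under a set limit in both replicates, limit being median viability minus 3 SD, cut at about 48% in these data, passing the limit was not always enough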;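 note: 100% = mean luminescence of untreated wells and 0% = no signal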); settings: H69AR lung tumor cells viability, ATP luminescence, 72 h; at 10 µM; stronger effect = lower value
[6] = MRP1 drug-resistance reversers in H69AR cells – cell-based, doxorubicin co-treatment, pilot screen (AID 601;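 active = viability loss from added drug above about 55%, and viability with drug at most 40%, in both replicates, limit read from the data, passing the limit was not always enough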); settings: CellTiter-Glo, 72 h, at 10 µM; for differential viability (reversal): stronger effect = higher value
[7] = yeast transport mutant growth inhibition pilot in 384-well plates, post-Golgi transport modulator project (AID 636; in the data active = inhibition above about 31%); settings: absorbance 615 nm, about 18 h, stronger effect = higher value
[8] = growth suppression of yeast trafficking mutant, preliminary HTS, modulators of trafficking downstream of Golgi apparatus project, 1536-format plate, OD 615 nm (AID 637; in the data active = inhibition above about 30%); settings: yeast transport mutant growth, absorbance 615 nm, 18 h; stronger effect = higher value
[9] = H69AR cells + 2 uM doxorubicin, measured here: viability with 2 uM doxorubicin, stronger effect = lower value
[10] = H69AR cells, compound alone cytotoxicity

Receptor tyrosine-protein kinase erbB-2 (Homo sapiens), sequence (P04626 whole entry, looked up): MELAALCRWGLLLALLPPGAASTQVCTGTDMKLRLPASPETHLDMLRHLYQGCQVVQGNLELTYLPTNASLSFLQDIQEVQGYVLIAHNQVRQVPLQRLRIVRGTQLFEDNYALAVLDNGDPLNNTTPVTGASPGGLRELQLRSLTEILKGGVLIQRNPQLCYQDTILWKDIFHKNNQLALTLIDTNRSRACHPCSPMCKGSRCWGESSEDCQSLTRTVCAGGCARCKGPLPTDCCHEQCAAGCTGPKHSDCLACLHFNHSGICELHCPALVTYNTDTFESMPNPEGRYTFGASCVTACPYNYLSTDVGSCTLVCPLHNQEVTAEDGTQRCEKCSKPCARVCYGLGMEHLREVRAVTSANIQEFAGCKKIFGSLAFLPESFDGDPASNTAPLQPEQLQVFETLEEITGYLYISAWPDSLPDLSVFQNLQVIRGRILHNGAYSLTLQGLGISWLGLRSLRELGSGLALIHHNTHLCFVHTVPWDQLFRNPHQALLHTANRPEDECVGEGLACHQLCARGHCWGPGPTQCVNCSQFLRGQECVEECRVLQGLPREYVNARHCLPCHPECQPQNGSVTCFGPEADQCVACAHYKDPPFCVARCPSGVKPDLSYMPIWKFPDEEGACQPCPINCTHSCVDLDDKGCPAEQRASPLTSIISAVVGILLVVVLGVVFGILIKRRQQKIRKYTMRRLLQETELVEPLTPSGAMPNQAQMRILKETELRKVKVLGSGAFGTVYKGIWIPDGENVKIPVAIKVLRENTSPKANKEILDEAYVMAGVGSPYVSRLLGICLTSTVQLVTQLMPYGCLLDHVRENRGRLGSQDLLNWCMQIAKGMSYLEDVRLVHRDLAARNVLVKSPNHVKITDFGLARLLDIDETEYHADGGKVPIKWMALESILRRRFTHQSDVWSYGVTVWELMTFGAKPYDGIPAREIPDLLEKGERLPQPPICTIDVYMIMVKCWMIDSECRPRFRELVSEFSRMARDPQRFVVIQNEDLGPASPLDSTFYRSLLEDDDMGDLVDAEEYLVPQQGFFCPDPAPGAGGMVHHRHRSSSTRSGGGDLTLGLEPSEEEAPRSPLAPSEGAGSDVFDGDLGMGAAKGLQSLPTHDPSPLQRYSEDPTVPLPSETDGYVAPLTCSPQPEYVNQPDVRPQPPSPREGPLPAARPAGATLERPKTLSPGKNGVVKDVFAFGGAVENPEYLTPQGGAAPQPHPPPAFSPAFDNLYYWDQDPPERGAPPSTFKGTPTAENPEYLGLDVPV

With `Cc1ccc(OC(=O)NC2CCS(=O)(=O)C2)cc1C` (stereo not given) the viability [1] was 108%, the Her2 level [2] was 95% (inactive) and the viability [3] was 108% (inactive). The viability [4] was 103% (inactive), the viability [5] was 95.3% (inactive) and the differential viability (reversal) ([6]; H69AR cells + 2 uM doxorubicin) was 2.59% (inactive). The viability [6, 9] was 92.7%, the viability [6, 10] was 95.3% and the inhibition [7] was -2.11% (inactive). For the same compound, the inhibition [8] was 6.23% (inactive).

With `COCCN(CC(=O)NC1CCCCC1)C(=O)CSc1nc2ccccc2o1` the viability [1] was 98%, the Her2 level [2] was 96% (inactive) and the viability [3] was 98% (inactive). The viability [4] was 90.8% (inactive), the viability [5] was 97.6% (inactive) and the differential viability (reversal) ([6]; H69AR cells + 2 uM doxorubicin) was 4.13% (inactive). For the same compound, the viability [6, 9] was 93.5%, the viability [6, 10] was 97.6% and the inhibition [7] was -0.39% (inactive). The inhibition [8] was -5.24% (inactive).

In the case of `CCCOc1nc(N)c(C#N)c(-c2ccccc2F)c1C#N`, the viability [1] is reported as 98.5%, the Her2 level [2] is reported as 114% (inactive) and the viability [3] is reported as 98.5% (inactive). For the same compound, the viability [4] was 82.6% (inactive), the viability [5] was 89.7% (inactive) and the differential viability (reversal) ([6]; H69AR cells + 2 uM doxorubicin) was 29% (inactive). The viability [6, 9] was 60.7%, the viability [6, 10] was 89.7% and the inhibition [7] was -2.53% (inactive). For the same compound, the inhibition [8] was -9.52% (inactive).

With `CN(c1ccccc1C(N)=O)S(=O)(=O)c1ccccc1` the viability [1] was 105%, the Her2 level [2] was 86% (inactive) and the viability [3] was 105% (inactive). The viability [4] was 101% (inactive), the viability [5] was 92.7% (inactive) and the differential viability (reversal) ([6]; H69AR cells + 2 uM doxorubicin) was 7.05% (inactive). For the same compound, the viability [6, 9] was 85.7%, the viability [6, 10] was 92.7% and the inhibition [7] was -6.53% (inactive). The inhibition [8] was -0.48% (inactive).

For `CCOC(=O)Nc1ccc2c(c1)N(C(=O)CN(CC)CC)c1ccccc1C=C2`, the viability [1] was 87.5%, the Her2 level [2] was 93% (inactive) and the viability [3] was 87.5% (inactive). For the same compound, the viability [4] was 97.3% (inactive), the viability [5] was 91.4% (inactive) and the differential viability (reversal) ([6]; H69AR cells + 2 uM doxorubicin) was 8.63% (inactive). The viability [6, 9] was 82.8%, the viability [6, 10] was 91.4% and the inhibition [7] was -4.61% (inactive). The inhibition [8] was 5.9% (inactive).

In the case of `Cc1csc(SCC(=O)NC(=O)NCc2ccccc2)n1`, the viability [1] is reported as 108%, the Her2 level [2] is reported as 90.5% (inactive) and the viability [3] is reported as 108% (inactive). The viability [4] was 103% (inactive), the viability [5] was 95.2% (inactive) and the differential viability (reversal) ([6]; H69AR cells + 2 uM doxorubicin) was -0.125% (inactive). For the same compound, the viability [6, 9] was 95.3%, the viability [6, 10] was 95.2% and the inhibition [7] was -6.67% (inactive). For the same compound, the inhibition [8] was 2.3% (inactive).

With `CCCCn1c(SCC(=O)N2CC(=O)Nc3ccccc32)nnc1-c1ccoc1C` the viability [1] was 86.5%, the Her2 level [2] was 85.5% (inactive) and the viability [3] was 86.5% (inactive). The viability [4] was 97.5% (inactive), the viability [5] was 96.7% (inactive) and the differential viability (reversal) ([6]; H69AR cells + 2 uM doxorubicin) was 4.84% (inactive). For the same compound, the viability [6, 9] was 91.8%, the viability [6, 10] was 96.7% and the inhibition [7] was 2.67% (inactive). The inhibition [8] was -8.55% (inactive).

With `CCn1c2ccccc2c2cc(NC(=O)CSc3nnc(C4CC4)n3Cc3ccco3)ccc21` the viability [1] was 104%, the Her2 level [2] was 88% (inactive) and the viability [3] was 104% (inactive). The viability [4] was 75.5% (inactive), the viability [5] was 79% (inactive) and the differential viability (reversal) ([6]; H69AR cells + 2 uM doxorubicin) was -16.2% (inactive). The viability [6, 9] was 95.2%, the viability [6, 10] was 79% and the inhibition [7] was -6.45% (inactive). For the same compound, the inhibition [8] was -3.17% (inactive).

For `Cc1ccc(NC(=O)CSc2nnc(CNC(=O)c3c(F)cccc3Cl)o2)cc1`, the viability [1] was 80%, the Her2 level [2] was 98% (inactive) and the viability [3] was 80% (inactive). The viability [4] was 98% (inactive), the viability [5] was 95.7% (inactive) and the differential viability (reversal) ([6]; H69AR cells + 2 uM doxorubicin) was -0.775% (inactive). The viability [6, 9] was 96.5%, the viability [6, 10] was 95.7% and the inhibition [7] was -0.51% (inactive). For the same compound, the inhibition [8] was -6.83% (inactive).

In the case of `Cn1cc(CC(=O)Nc2cccc(C#N)c2)c2ccccc21`, the viability [1] is reported as 101%, the Her2 level [2] is reported as 87.5% (inactive) and the viability [3] is reported as 101% (inactive). The viability [4] was 97.7% (inactive), the viability [5] was 104% (inactive) and the differential viability (reversal) ([6]; H69AR cells + 2 uM doxorubicin) was 12.6% (inactive). The viability [6, 9] was 91.7%, the viability [6, 10] was 104% and the inhibition [7] was -4.61% (inactive). For the same compound, the inhibition [8] was -2.22% (inactive).

With `Cc1noc(C)c1CSc1nc2cc(S(=O)(=O)N3CCOCC3)ccc2o1` the viability [1] was 98.5%, the Her2 level [2] was 93% (inactive) and the viability [3] was 98.5% (inactive). The viability [4] was 96.7% (inactive), the viability [5] was 83.6% (inactive) and the differential viability (reversal) ([6]; H69AR cells + 2 uM doxorubicin) was -0.29% (inactive). For the same compound, the viability [6, 9] was 83.9%, the viability [6, 10] was 83.6% and the inhibition [7] was -5.48% (inactive). The inhibition [8] was 5.56% (inactive).

In the case of `CCN(CCNC(=O)C1CCN(S(C)(=O)=O)CC1)c1ccccc1`, the viability [1] is reported as 91%, the Her2 level [2] is reported as 104% (inactive) and the viability [3] is reported as 91% (inactive). For the same compound, the viability [4] was 93.3% (inactive), the viability [5] was 88.2% (inactive) and the differential viability (reversal) ([6]; H69AR cells + 2 uM doxorubicin) was 5.42% (inactive). The viability [6, 9] was 82.8%, the viability [6, 10] was 88.2% and the inhibition [7] was -1.67% (inactive). The inhibition [8] was -1% (inactive).

With `Cc1cc(NC(=O)NC(=O)c2cccc(OC(F)(F)C(F)F)c2)n[nH]1` the viability [1] was 99.5%, the Her2 level [2] was 94% (inactive) and the viability [3] was 99.5% (inactive). The viability [4] was 80.4% (inactive), the viability [5] was 85.2% (inactive) and the differential viability (reversal) ([6]; H69AR cells + 2 uM doxorubicin) was -12.8% (inactive). For the same compound, the viability [6, 9] was 98%, the viability [6, 10] was 85.2% and the inhibition [7] was -3.73% (inactive). For the same compound, the inhibition [8] was 20% (inactive).

In the case of `O=C(c1cnn2c(C(F)(F)F)cc(-c3ccco3)nc12)N1CCc2ccccc2C1`, the viability [1] is reported as 76%, the Her2 level [2] is reported as 112% (inactive) and the viability [3] is reported as 76% (inactive). The viability [4] was 69.9% (inactive), the viability [5] was 89.6% (inactive) and the differential viability (reversal) ([6]; H69AR cells + 2 uM doxorubicin) was 3.92% (inactive). For the same compound, the viability [6, 9] was 85.7%, the viability [6, 10] was 89.6% and the inhibition [7] was -1.33% (inactive). For the same compound, the inhibition [8] was -9.37% (inactive).
